What all share (type): functional, organism-based
The test system of experiment [1] is Trypanosoma brucei brucei. Kind of experiment: In vivo antitrypanosomal activity against Trypanosoma brucei brucei infected stage-I mouse model of HAT assessed as clearance of peripheral blood parasites at 50 mg/kg, po twice daily for 5 consecutive days. As to conditions: time 5.0 day. The procedure, abridged:
(§1)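 Mice in groups of three were infected IP with 10^4 T. b. brucei Squib 427 […]. Parasitemia was checked by tail-vein blood microscopy up to 63 dpi, plus SL RNA qPCR on survivors.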

The test system of experiment [2] is Trypanosoma brucei brucei. Kind of experiment: In vivo antitrypanosomal activity against Trypanosoma brucei brucei infected stage-I mouse model of HAT assessed as clearance of peripheral blood parasites at 50 mg/kg, po twice daily for 5 consecutive days measured for 60 days of post infection. The note with it: time 60.0 day. The gist of the method:
as §1

For experiment [3], the system named is Trypanosoma brucei brucei. Kind of experiment: In vivo antitrypanosomal activity against Trypanosoma brucei brucei infected stage-I po dosed mouse model of HAT assessed as clearance of parasitemia treated twice daily for 5 consecutive days. The note with it: dose 6.25-50 mg/kg, time 5.0 day. The gist of the method:
as §1

Calls of active or inactive are those of the source. The calls are words filed in the database; no cut-off is given here.

With `Cc1ccc(C(=O)Nc2ccc(S(=O)(=O)O)c3cc(S(=O)(=O)O)cc(S(=O)(=O)O)c23)cc1NC(=O)c1cccc(NC(=O)Nc2cccc(C(=O)Nc3cc(C(=O)Nc4ccc(S(=O)(=O)O)c5cc(S(=O)(=O)O)cc(S(=O)(=O)O)c45)ccc3C)c2)c1`, the outcome in experiment [1] was Active.

Turning to `CC(C)c1n[nH]c2c(=O)[nH]c(-c3ccc(F)cc3)nc12`, the result in experiment [2] was Active. Besides, the Activity result in experiment [3] is “Dose-Dependent Effect”.
